Test [1] concerns Escherichia coli. Put plainly: Antibacterial activity against Escherichia coli at 1 mM by almar blue dye reduction assay. In kind it is functional, organism-based. In a few lines: (§1)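 Single-point primary screen at 1 mM using Alamar Blue dye reduction as the growth read-out.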
In test [2] the test system is Cryptococcus neoformans. Put plainly: Antifungal activity against Cryptococcus neoformans at 1 mM by almar blue dye reduction assay. In kind it is functional, organism-based. In a few lines: as §1
Test [3] deals with Bacillus subtilis. Put plainly: Antibacterial activity against Bacillus subtilis by almar blue dye reduction assay. In kind it is functional. In a few lines:
(§2)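 Compounds advanced from the 1 mM screen were tested over a dilution series, with a top concentration of 1 mM, using Alamar Blue dye reduction. MIC is the lowest concentration with no dye reduction. Where inhibition was partial with some growth at the top concentration, the value is reported as '>'.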

The test system of test [4] is Saccharomyces cerevisiae. Put plainly: Antifungal activity against Saccharomyces cerevisiae at 1 mM by almar blue dye reduction assay. Type of test: functional, organism-based. In a few lines: as §1
Test [5] concerns Bacillus cereus. Put plainly: Antibacterial activity against Bacillus cereus at 1 mM by almar blue dye reduction assay. In kind it is functional, organism-based. In short, it runs like this: as §1
The subject of test [6] is Pseudomonas aeruginosa. The test can be described thus: Antibacterial activity against Pseudomonas aeruginosa at 1 mM by almar blue dye reduction assay. In kind it is functional, organism-based. In short, it runs like this: as §1
The subject of test [7] is Staphylococcus aureus. The test can be described thus: Antibacterial activity against Staphylococcus aureus at 1 mM by almar blue dye reduction assay. Type of test: functional, organism-based. In short, it runs like this: as §1
For test [8], the system named is Bacillus anthracis. Put plainly: Antibacterial activity against Bacillus anthracis at 1mM by almar blue dye reduction assay. Type of test: functional, organism-based.
The subject of test [9] is Candida albicans. Put plainly: Antifungal activity against Candida albicans at 1 mM by almar blue dye reduction assay. In kind it is functional, organism-based. In a few lines: as §1
Test [10] deals with Cryptococcus neoformans. The test can be described thus: Antifungal activity against Cryptococcus neoformans at by almar blue dye reduction assay. In kind it is functional. In short, it runs like this: as §2
Test [11] has as its system Bacillus anthracis. Put plainly: Antibacterial activity against Bacillus anthracis by almar blue dye reduction assay. Type of test: functional.
The test system of test [12] is Bacillus cereus. Put plainly: Antibacterial activity against Bacillus cereus by almar blue dye reduction assay. In kind it is functional. In short, it runs like this: as §2
Test [13] has as its system Staphylococcus aureus. Put plainly: Antibacterial activity against Staphylococcus aureus by almar blue dye reduction assay. In kind it is functional. In short, it runs like this: as §2
The test system of test [14] is Saccharomyces cerevisiae. Put plainly: Antifungal activity against Saccharomyces cerevisiae by almar blue dye reduction assay. In kind it is functional. In short, it runs like this: as §2
The test system of test [15] is Bacillus subtilis. Put plainly: Antibacterial activity against Bacillus subtilis at 1 mM by almar blue dye reduction assay. Type of test: functional, organism-based. In short, it runs like this:
as §1

In test [16] the test system is Candida albicans. The test can be described thus: Antifungal activity against Candida albicans by almar blue dye reduction assay. In kind it is functional. In short, it runs like this: as §2
Test [17] deals with Escherichia coli. The test can be described thus: Antibacterial activity against Escherichia coli by almar blue dye reduction assay. Type of test: functional. In a few lines:
as §2

The subject of test [18] is Pseudomonas aeruginosa. The test can be described thus: Antimicrobial activity against Pseudomonas aeruginosa by almar blue dye reduction assay. Type of test: functional. In short, it runs like this:
as §2

Converted amounts (≈) assume the structure as drawn. The source made the active and inactive calls. No rule for the calls is given here.

By MIC is commonly meant the lowest concentration that inhibits growth of the organism. A higher MIC goes with weaker potency. Consider `C[C@H](C[C@@H]1CC[C@H]([C@@H](C)C(=O)N2CCN(CC3CCCO3)CC2)O1)n1cc(C#Cc2ccc(C(F)(F)F)cc2)nn1` (some centres not stated), for which the outcome in test [1], in test [2], in test [4], in test [5], in test [6] and in [7] was inactive. Also, the result in [8] and in [9] was inactive. The compound also gave an MIC in test [3] of 820 µg/mL (≈ 1430 µM).
Take `CCCCN(CC#Cc1cn([C@H](C)C[C@@H]2CC[C@H]([C@@H](C)C(=O)N(C)Cc3ccccc3)O2)nn1)CCCC`: the MIC in test [10] worked out at 250 µg/mL (≈ 479 µM); in [3], 250 µg/mL (≈ 479 µM); in test [11], 500 µg/mL (≈ 958 µM); in test [12] it was 250 µg/mL (≈ 479 µM); in test [13] it was 500 µg/mL (≈ 958 µM). The outcome in test [1], in test [4], in test [6] and in test [9] was inactive.
As for `C[C@H](C[C@@H]1CC[C@H]([C@@H](C)C(=O)N2CCN(CC3CCCO3)CC2)O1)n1cc(C#Cc2ccc(-c3ccccc3)cc2)nn1` (some centres not stated), the outcome in [1], in test [2], in test [4], in [5], in [6] and in test [7] was inactive. Further, the result in [8] and in test [9] was inactive. Moreover, the MIC in test [3] stood at 560 µg/mL (≈ 963 µM).
`C[C@H](C[C@@H]1CC[C@H]([C@@H](C)C(=O)N(C)Cc2ccccc2)O1)n1cc(C#CCC2CCCC2)nn1`: the MIC was found to be 219 µg/mL (≈ 473 µM) in [10], 440 µg/mL (≈ 951 µM) in test [11], 220 µg/mL (≈ 476 µM) in test [14] and 440 µg/mL (≈ 951 µM) in test [12]. Also, the result in test [1], in [6], in test [7], in test [9] and in test [15] was inactive.
Regarding `C[C@H](C[C@@H]1CC[C@H]([C@@H](C)C(=O)N(C)Cc2ccccc2)O1)n1cc(C#Cc2ccccn2)nn1`, the result in [1], in test [2], in [4], in test [5], in [6] and in test [7] was inactive. The result in test [9] and in [15] was inactive. For the same compound, in test [11], the MIC was above 430 µg/mL.
Regarding `CCCCCC#Cc1cn([C@H](C)C[C@@H]2CC[C@H]([C@@H](C)C(=O)N(C)Cc3ccccc3)O2)nn1`, the MIC turned out to be 430 µg/mL (≈ 954 µM) in [10], 430 µg/mL (≈ 954 µM) in [11], 430 µg/mL (≈ 954 µM) in test [14] and 640 µg/mL (≈ 1420 µM) in test [12]. Further, the result in [1], in [6], in [7], in test [9] and in test [15] was inactive.
For the compound `C[C@H](C[C@@H]1CC[C@H]([C@@H](C)C(=O)N2CCN(CC3CCCO3)CC2)O1)n1cc(C#CCOc2cccc(-c3ccccc3)c2)nn1` (some centres not stated), the MIC in test [10] was 290 µg/mL (≈ 474 µM); in test [16] it was 590 µg/mL (≈ 964 µM); in test [3], 880 µg/mL (≈ 1440 µM); in test [11], above 590 µg/mL; in [14], 290 µg/mL (≈ 474 µM); in test [12], 150 µg/mL (≈ 245 µM). For the same compound, the result in test [1], in test [6] and in test [7] was inactive.
Take `CCOC(=O)C#Cc1cn([C@H](C)CC2CCC([C@@H](C)C(=O)N3CCN(CC4CCCO4)CC3)O2)nn1` (single isomer, unassigned): the MIC was 480 µg/mL (≈ 957 µM) in [10]; 240 µg/mL (≈ 478 µM) in test [16]; 240 µg/mL (≈ 478 µM) in test [3]; above 480 µg/mL in test [11]; 240 µg/mL (≈ 478 µM) in test [14]; 240 µg/mL (≈ 478 µM) in test [12]. In addition, the values for the MIC in test [13], in test [17] and in [18] were 120 µg/mL (≈ 239 µM), 120 µg/mL (≈ 239 µM) and 480 µg/mL (≈ 957 µM), respectively.
For `C[C@H](C[C@@H]1CC[C@H]([C@@H](C)C(=O)N(C)Cc2ccccc2)O1)n1cc(C#CCN(C)CCc2ccccc2)nn1`, the MIC came to 500 µg/mL (≈ 947 µM) in test [10]; 250 µg/mL (≈ 474 µM) in [3]; 250 µg/mL (≈ 474 µM) in test [11]; 250 µg/mL (≈ 474 µM) in [12]; 500 µg/mL (≈ 947 µM) in test [13]. Also, the outcome in test [1], in [4], in test [6] and in [9] was inactive.
Turning to `CCCCN(CC#Cc1cn([C@H](C)C[C@@H]2CC[C@H]([C@@H](C)C(=O)N3CCN(CC4CCCO4)CC3)O2)nn1)CCCC` (some centres not stated), the outcome in [1], in test [2], in test [4], in test [5], in [6] and in test [7] was inactive. The result in test [8] and in test [9] was inactive. In [3], this compound showed an MIC of 820 µg/mL (≈ 1440 µM).
`CCN(CC)C(=O)[C@H](C)C1CCC(C[C@@H](C)n2cc(C#CCNC(=O)Nc3cccc(C)c3)nn2)O1` (single isomer, unassigned): the outcome in [1], in test [2], in test [4], in test [5], in [6] and in [7] was inactive. Also, the result in test [8] and in test [9] was inactive. In addition, the MIC in [3] stood at 700 µg/mL (≈ 1420 µM).
For the compound `C[C@H](C[C@@H]1CC[C@H]([C@@H](C)C(=O)N2CCN(CC3CCCO3)CC2)O1)n1cc(C#Cc2cccc3ccccc23)nn1` (some centres not stated), the result in test [1], in [2], in [4], in test [5], in [6] and in test [7] was inactive. The outcome in test [8], in [9] and in test [15] was inactive. The MIC in [3] is 790 µg/mL (≈ 1420 µM); in [11], 263 µg/mL (≈ 473 µM); in test [12] it was 260 µg/mL (≈ 468 µM).
Regarding `CCN(CC)C(=O)[C@H](C)[C@H]1CC[C@@H](C[C@@H](C)n2cc(C#CCOc3cccc(OC)c3OC)nn2)O1`, the MIC in test [10] stood at 480 µg/mL (≈ 963 µM). The result in test [1], in test [4], in test [5], in [6], in test [7] and in test [8] was inactive. Besides, the outcome in [9] and in test [15] was inactive.
For the compound `C[C@H](C[C@@H]1CC[C@H]([C@@H](C)C(=O)N2CCN(CC3CCCO3)CC2)O1)n1cc(C#CCN2CCOCC2)nn1` (some centres not stated), the outcome in test [1], in test [2], in test [4], in test [5], in test [6] and in test [7] was inactive. Also, the outcome in test [8], in [9] and in test [15] was inactive.
With `CCN(CC)C(=O)[C@H](C)[C@H]1CC[C@@H](C[C@@H](C)n2cc(C#CCN(C)C)nn2)O1`, the result in test [1], in test [2], in [4], in test [5], in [6] and in test [7] was inactive. The result in [8], in test [9] and in [15] was inactive.
As to `Cc1cccc(NC(=O)OCC#Cc2cn([C@H](C)CC3CCC([C@@H](C)C(=O)N4CCN(CC5CCCO5)CC4)O3)nn2)c1` (single isomer, unassigned), the result in test [1], in test [2], in [4], in [6], in test [7] and in test [8] was inactive. For the same compound, the result in [9] and in test [15] was inactive. The compound also registered an MIC in [12] of 570 µg/mL (≈ 962 µM).
